Experimental data as given in PMC6102747 (Molecular Medicine Reports, 2018).
Like-named read-outs stand apart in the source and are kept apart here.

Key:
Mrp2 = experiment: RT-qPCR mRNA expression in small intestine and liver; format: in vivo, rats; conditions: vs control
Cyp3a1 = format: in vivo, rats; conditions: vs control
Mdr1 = experiment: RT-qPCR mRNA expression in small intestine and liver; format: in vivo, rats; conditions: vs control
Procedure, shortened: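 Rats, 3 per group, dosed once daily for 7 days: phosphate buffer 5 ml/kg i.v., test compound 2.5/5/10 mg/kg i.v. in phosphate buffer, ketoconazole 75 mg/kg i.g. in olive oil, or verapamil 4 mg/kg i.g. in water. Olive oil 5 ml/kg gavaged 30 min after day-7 dose. Killed 24 h post-dose after overnight fast; liver and intestinal mucosa snap-frozen. qPCR: 40 cycles, 58°C annealing; 2−ΔΔCq.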

[1] = Pharmacokinetics of CsA after oral administration; format: in vivo, Sprague-Dawley rats; conditions: rats; for increase in the CL/F of CsA / increase in the V/F of CsA / decrease in AUC0-t of CsA / decrease in AUC0-∞ of CsA / decrease in Cmax of CsA: oral CsA 10 mg/kg; for decrease in AUC0-t of CsA / decrease in AUC0-∞ of CsA / decrease in Cmax of CsA: vs control; for decrease in Cmax of CsA: P>0.05
[2] = liver, low-dose Q3GA 2.5 mg/kg i.v. 7 days, P<0.001
[3] = small intestine, low-dose Q3GA 2.5 mg/kg i.v. 7 days, P<0.001
[4] = small intestine, middle-dose Q3GA 5 mg/kg i.v. 7 days, P<0.01
[5] = liver, high-dose Q3GA 10 mg/kg i.v. 7 days, P<0.01
[6] = liver, middle-dose Q3GA 5 mg/kg i.v. 7 days, P<0.05
[7] = small intestine, high-dose Q3GA 10 mg/kg i.v. 7 days, P<0.001
[8] = high-dose Q3GA 10 mg/kg i.v. 7 days
[9] = low-dose Q3GA 2.5 mg/kg i.v. 7 days
[10] = middle-dose Q3GA 5 mg/kg i.v. 7 days

O=c1c(O[C@@H]2O[C@H](CO)[C@@H](O)[C@H](O)[C@H]2O)c(-c2ccc(O)c(O)c2)oc2cc(O)cc(O)c12 [Q3GA, Quercetin-3-O-β-D-glucoside]
decrease in Mrp2 mRNA expression (Mrp2; liver, high-dose Q3GA 10 mg/kg i.v. 7 days, P<0.05): 20.44%
decrease in Mrp2 mRNA expression (Mrp2; [2]): 68.86%
decrease in Mrp2 mRNA expression (Mrp2; liver, middle-dose Q3GA 5 mg/kg i.v. 7 days, P<0.01): 32.70%
decrease in Mrp2 mRNA expression (Mrp2; small intestine, high-dose Q3GA 10 mg/kg i.v. 7 days, P<0.01): 28.66%
decrease in Mrp2 mRNA expression (Mrp2; [3]): 66.03%
decrease in Mrp2 mRNA expression (Mrp2; [4]): 34.53%
decrease in CYP3A1 protein expression (Cyp3a1; [5]): 52.99%
decrease in CYP3A1 protein expression (Cyp3a1; liver, low-dose Q3GA 2.5 mg/kg i.v. 7 days, P<0.01): 57.66%
decrease in CYP3A1 protein expression (Cyp3a1; [6]): 43.95%
decrease in CYP3A1 protein expression (Cyp3a1; [7]): 62.95%
decrease in CYP3A1 protein expression (Cyp3a1; [3]): 75.25%
decrease in CYP3A1 protein expression (Cyp3a1; [4]): 39.22%
decrease in Mdr1 mRNA expression (Mdr1; [5]): 47.32%
decrease in Mdr1 mRNA expression (Mdr1; [2]): 67.60%
decrease in Mdr1 mRNA expression (Mdr1; [6]): 45.09%
decrease in Mdr1 mRNA expression (Mdr1; [7]): 33.33%
decrease in Mdr1 mRNA expression (Mdr1; [3]): 47.47%
decrease in Mdr1 mRNA expression (Mdr1; small intestine, middle-dose Q3GA 5 mg/kg i.v. 7 days, P<0.001): 17.51%
effect on bioavailability of oral CsA ([1]; Q3GA 2.5, 5 or 10 mg/kg i.v. for 7 consecutive days): reduced the bioavailability of oral CsA
increase in the CL/F of CsA ([1]; Q3GA 5 mg/kg daily i.v. 7 days): 72.71%
increase in the V/F of CsA ([1]; Q3GA 5 mg/kg daily i.v. 7 days, P<0.01): 103.32%
increase in the CL/F of CsA ([1]; Q3GA 10 mg/kg daily i.v. 7 days): 79.57%
increase in the V/F of CsA ([1]; Q3GA 10 mg/kg daily i.v. 7 days, P<0.05): 93.19%
decrease in AUC0-t of CsA [1, 8]: 47.79%
decrease in AUC0-∞ of CsA [1, 8]: 46.30%
decrease in Cmax of CsA [1, 8]: 40.41%
decrease in AUC0-t of CsA [1, 9]: 34.26%
decrease in AUC0-∞ of CsA [1, 9]: 34.66%
decrease in Cmax of CsA [1, 9]: 33.12%
decrease in AUC0-t of CsA [1, 10]: 36.32%
decrease in AUC0-∞ of CsA [1, 10]: 34.81%
